# “And” between values parts separate entries of the source, which are not always exact repeats. Equal entries are not always repeated.
# Tested on: HEK-293T
# Test: Multiplex assay against HEK293T
# Type: toxicity, cell-based
# Details: human, 12 h, 1 µM, compound concentration 1 uM
# How it was run: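 Values for tubulin, mitochondrial-mass and membrane-permeability phenotypes are per cents of cells with healthy nuclei. These cells were identified by CellPathfinder machine-learning gating of live cells that had been stained at seeding with Hoechst33342, BioTracker Green Microtubule Cytoskeleton Dye, MitoTracker Red and Annexin V Alexa Fluor 680 and imaged on a CQ1 microscope at 37°C and 5% CO2 after compound addition. The gating first set Hoechst high-intensity objects apart from normal cells, then split normal cells into healthy, pyknosed or fragmented nuclei, and pyknosed cells into mitotic or apoptotic.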
Compound,Population Apoptotic (%),Population Fragmented Nuclei (%),Population Healthy Nuclei (%),Population Hoechst High Intensity Objects (%),Population Membrane Permeable-Phenotype (%),Population Mitochondria Different-Phenotype (%),Population Mitotic Cells (%),Population Normal (%),Population Pyknosed Nuclei (%),Population Tubulin-Different-Phenotype (%)
COCCCN1CCC(NC(=O)c2cc(Cl)c(N)c3c2OCC3)CC1 [PRUCALOPRIDE],22% and 31%,10% and 4%,80% and 82%,8% and 7%,0,36% and 59%,77% and 68%,91% and 92%,9% and 12%,21% and 16%
N#Cc1cc(F)cc(-c2nc(-c3ccc(F)cn3)no2)c1,38% and 64%,10% and 6%,76% and 77%,5% and 8%,0,41% and 55%,61% and 36%,95% and 91%,12% and 15%,25% and 22%
CN1CCN2c3ncccc3Cc3ccccc3C2C1 (stereo not drawn) [MIRTAZAPINE],58% and 51%,4% and 3%,88% and 79%,5% and 7%,0,41% and 68%,41% and 48%,94% and 92%,7% and 17%,22% and 21%

# Same assay, conditions: human, 12 h, 1 µM, compound concentration 1 uM
row,Compound,Total Cell Count
1,COCCCN1CCC(NC(=O)c2cc(Cl)c(N)c3c2OCC3)CC1 [PRUCALOPRIDE],416 and 397
2,N#Cc1cc(F)cc(-c2nc(-c3ccc(F)cn3)no2)c1,280 and 342
3,CN1CCN2c3ncccc3Cc3ccccc3C2C1 (stereo not drawn) [MIRTAZAPINE],402 and 329

# Same assay, conditions: human, 12 h, 10 µM, compound concentration 10 uM
Compound,Population Apoptotic (%),Population Fragmented Nuclei (%),Population Healthy Nuclei (%),Population Hoechst High Intensity Objects (%),Population Membrane Permeable-Phenotype (%),Population Mitochondria Different-Phenotype (%),Population Mitotic Cells (%),Population Normal (%),Population Pyknosed Nuclei (%),Population Tubulin-Different-Phenotype (%)
COCCCN1CCC(NC(=O)c2cc(Cl)c(N)c3c2OCC3)CC1 [PRUCALOPRIDE],37% and 56%,8% and 10%,74% and 72%,4% and 10%,0%,59% and 75%,62% and 43%,95% and 89%,17%,43% and 35%
N#Cc1cc(F)cc(-c2nc(-c3ccc(F)cn3)no2)c1,45%,10% and 8%,73% and 77%,4% and 10%,0%,51% and 61%,55% and 54%,95% and 89%,16% and 13%,29% and 22%
CN1CCN2c3ncccc3Cc3ccccc3C2C1 (stereo not drawn) [MIRTAZAPINE],45% and 47%,9% and 5%,75% and 79%,6%,0% and 1%,49% and 64%,54% and 52%,93%,15%,43% and 36%

# Same assay, conditions: human, 12 h, 10 µM, compound concentration 10 uM
row,Compound,Total Cell Count
1,COCCCN1CCC(NC(=O)c2cc(Cl)c(N)c3c2OCC3)CC1 [PRUCALOPRIDE],421 and 261
2,N#Cc1cc(F)cc(-c2nc(-c3ccc(F)cn3)no2)c1,383 and 269
3,CN1CCN2c3ncccc3Cc3ccccc3C2C1 (stereo not drawn) [MIRTAZAPINE],228 and 240

# Same assay, conditions: human, 24 h, 1 µM, compound concentration 1 uM
Compound,Population Apoptotic (%),Population Fragmented Nuclei (%),Population Healthy Nuclei (%),Population Hoechst High Intensity Objects (%),Population Membrane Permeable-Phenotype (%),Population Mitochondria Different-Phenotype (%),Population Mitotic Cells (%),Population Normal (%),Population Pyknosed Nuclei (%),Population Tubulin-Different-Phenotype (%)
COCCCN1CCC(NC(=O)c2cc(Cl)c(N)c3c2OCC3)CC1 [PRUCALOPRIDE],20% and 28%,11% and 8%,78% and 84%,5% and 4%,1% and 0%,18% and 39%,79% and 71%,94% and 95%,10% and 6%,14% and 10%
N#Cc1cc(F)cc(-c2nc(-c3ccc(F)cn3)no2)c1,43% and 48%,9% and 7%,77% and 82%,6% and 7%,0%,19% and 36%,56% and 51%,93% and 92%,12% and 9%,12% and 15%
CN1CCN2c3ncccc3Cc3ccccc3C2C1 (stereo not drawn) [MIRTAZAPINE],33% and 42%,9% and 6%,80% and 79%,3% and 6%,0%,35% and 47%,66% and 57%,97% and 93%,10% and 14%,18% and 17%

# Same assay, conditions: human, 24 h, 1 µM, compound concentration 1 uM
row,Compound,Total Cell Count
1,COCCCN1CCC(NC(=O)c2cc(Cl)c(N)c3c2OCC3)CC1 [PRUCALOPRIDE],590 and 546
2,N#Cc1cc(F)cc(-c2nc(-c3ccc(F)cn3)no2)c1,353 and 463
3,CN1CCN2c3ncccc3Cc3ccccc3C2C1 (stereo not drawn) [MIRTAZAPINE],601 and 373

# Same assay, conditions: human, 24 h, 10 µM, compound concentration 10 uM
Compound,Population Apoptotic (%),Population Fragmented Nuclei (%),Population Healthy Nuclei (%),Population Hoechst High Intensity Objects (%),Population Membrane Permeable-Phenotype (%),Population Mitochondria Different-Phenotype (%),Population Mitotic Cells (%),Population Normal (%),Population Pyknosed Nuclei (%),Population Tubulin-Different-Phenotype (%)
COCCCN1CCC(NC(=O)c2cc(Cl)c(N)c3c2OCC3)CC1 [PRUCALOPRIDE],28% and 50%,8% and 13%,77% and 73%,4% and 9%,0,48% and 51%,71% and 50%,95% and 90%,13% and 12%,32% and 25%
N#Cc1cc(F)cc(-c2nc(-c3ccc(F)cn3)no2)c1,41% and 39%,10%,74% and 79%,4% and 8%,0,34% and 40%,58% and 60%,95% and 91%,14% and 9%,18% and 12%
CN1CCN2c3ncccc3Cc3ccccc3C2C1 (stereo not drawn) [MIRTAZAPINE],44% and 32%,9% and 5%,78% and 80%,3% and 5%,0,40% and 44%,55% and 67%,96% and 94%,12% and 13%,28% and 18%

# Same assay, conditions: human, 24 h, 10 µM, compound concentration 10 uM
row,Compound,Total Cell Count
1,COCCCN1CCC(NC(=O)c2cc(Cl)c(N)c3c2OCC3)CC1 [PRUCALOPRIDE],531 and 341
2,N#Cc1cc(F)cc(-c2nc(-c3ccc(F)cn3)no2)c1,479 and 363
3,CN1CCN2c3ncccc3Cc3ccccc3C2C1 (stereo not drawn) [MIRTAZAPINE],274 and 314

# Same assay, conditions: human, 48 h, 1 µM, compound concentration 1 uM
Compound,Population Apoptotic (%),Population Fragmented Nuclei (%),Population Healthy Nuclei (%),Population Hoechst High Intensity Objects (%),Population Membrane Permeable-Phenotype (%),Population Mitochondria Different-Phenotype (%),Population Mitotic Cells (%),Population Normal (%),Population Pyknosed Nuclei (%),Population Tubulin-Different-Phenotype (%)
COCCCN1CCC(NC(=O)c2cc(Cl)c(N)c3c2OCC3)CC1 [PRUCALOPRIDE],24% and 21%,15% and 11%,76% and 81%,2% and 1%,1% and 0%,16% and 15%,75% and 78%,97% and 98%,7% and 6%,11% and 9%
N#Cc1cc(F)cc(-c2nc(-c3ccc(F)cn3)no2)c1,35% and 27%,15% and 11%,77% and 81%,1% and 0%,1%,16% and 18%,64% and 72%,98% and 99%,6%,11% and 10%
CN1CCN2c3ncccc3Cc3ccccc3C2C1 (stereo not drawn) [MIRTAZAPINE],23% and 44%,11% and 13%,82% and 80%,2% and 3%,1% and 0%,19% and 21%,76% and 55%,97% and 96%,6%,13% and 9%

# Same assay, conditions: human, 48 h, 1 µM, compound concentration 1 uM
row,Compound,Total Cell Count
1,COCCCN1CCC(NC(=O)c2cc(Cl)c(N)c3c2OCC3)CC1 [PRUCALOPRIDE],1001 and 832
2,N#Cc1cc(F)cc(-c2nc(-c3ccc(F)cn3)no2)c1,585 and 715
3,CN1CCN2c3ncccc3Cc3ccccc3C2C1 (stereo not drawn) [MIRTAZAPINE],885 and 562

# Same assay, conditions: human, 48 h, 10 µM, compound concentration 10 uM
Compound,Population Apoptotic (%),Population Fragmented Nuclei (%),Population Healthy Nuclei (%),Population Hoechst High Intensity Objects (%),Population Membrane Permeable-Phenotype (%),Population Mitochondria Different-Phenotype (%),Population Mitotic Cells (%),Population Normal (%),Population Pyknosed Nuclei (%),Population Tubulin-Different-Phenotype (%)
COCCCN1CCC(NC(=O)c2cc(Cl)c(N)c3c2OCC3)CC1 [PRUCALOPRIDE],20% and 35%,16%,77% and 75%,1% and 3%,1% and 0%,32% and 31%,79% and 64%,98% and 96%,6% and 7%,16% and 15%
N#Cc1cc(F)cc(-c2nc(-c3ccc(F)cn3)no2)c1,39% and 48%,16%,75% and 77%,1% and 4%,1%,18% and 22%,60% and 51%,98% and 95%,8% and 5%,9% and 11%
CN1CCN2c3ncccc3Cc3ccccc3C2C1 (stereo not drawn) [MIRTAZAPINE],31% and 30%,14% and 11%,74% and 81%,2% and 3%,0%,36% and 30%,68% and 69%,97% and 96%,10% and 7%,20% and 12%

# Same assay, conditions: human, 48 h, 10 µM, compound concentration 10 uM
row,Compound,Total Cell Count
1,COCCCN1CCC(NC(=O)c2cc(Cl)c(N)c3c2OCC3)CC1 [PRUCALOPRIDE],772 and 528
2,N#Cc1cc(F)cc(-c2nc(-c3ccc(F)cn3)no2)c1,643 and 501
3,CN1CCN2c3ncccc3Cc3ccccc3C2C1 (stereo not drawn) [MIRTAZAPINE],390 and 521

# Source: ChEMBL document CHEMBL5724801, “EUbOPEN Chemogenomics Library - Multiplex” (2024)
